Screens as filed in PubChem.
The list is not random: actives were taken first. Their share in the collection is about 3.5%.
RGS4 pot: RGS4 potentiation or activation. HEK293 M3R/inducible RGS4, carbachol calcium flux Fluo4; hits give low values. B-score at 10 µM. 0.92% of 310,000 active. AID 463111;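 active = B-score of the integrated calcium signal more than 4 SD below the library mean, with starting fluorescence not abnormally high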;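 note: negative B-score means reduced calcium response which marks RGS4 activation or potentiation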
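Detection: kinetic calcium fluorescence imaging with Fluo4-AM dye, 2 µM / Material: HEK293 cells with stable M3R and inducible RGS4 / Schedule: recording 10 s baseline at 1 Hz, 100 s post-agonist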
RGS4 block: inhibitors of human RGS4; 0.45% of 310,000 active; HEK293 M3R/RGS4 inducible, Fluo-4 calcium flux; hits give high values; triggered by carbachol at its EC20; P49798; B-score at 10 µM;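 active = B-score, a plate-corrected calcium signal, over three deviations above library mean, with baseline fluorescence within five deviations of library mean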;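 note: RGS4 expression induced by doxycycline in cells with stable M3 receptor; B-score is computed from the integrated fluorescence ratio over baseline after carbachol; higher B-score means a larger calcium signal and so more RGS4 inhibition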
Target sequence (P49798 whole entry, looked up): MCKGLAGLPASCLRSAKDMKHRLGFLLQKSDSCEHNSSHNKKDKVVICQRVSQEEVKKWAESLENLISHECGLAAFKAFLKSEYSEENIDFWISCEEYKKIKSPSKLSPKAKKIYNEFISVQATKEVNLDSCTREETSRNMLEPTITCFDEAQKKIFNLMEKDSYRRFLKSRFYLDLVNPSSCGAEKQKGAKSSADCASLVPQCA
MrgX1 allo act: allosterically activates human MrgX1 receptor signaling; Q96LB2; MrgX1-HEK293, Fluo-4 calcium flux, FDSS; hits give high values; B-score at 10 µM; 0.63% of 310,000 active;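 active = plate-corrected calcium response at least 3 library SD above typical, normal starting fluorescence, not activating the receptor alone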;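 note: compound read alongside a low EC10 to EC30 dose of BAM8-22 agonist; peak minus trough fluorescence over baseline measured at the second addition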
MrgX1 ag: agonists of human MrgX1 receptor; Q96LB2; MrgX1-HEK293 cells, Fluo-4 calcium fluorescence, agonist mode; hits give high values; B-score at 10 µM; 0.44% of 310,000 active; AID 588627;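 active = calcium response B-score plate-corrected fluorescence ratio at least 3 library SD, with starting fluorescence B-score inside 5 SD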
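System – MrgX1-expressing HEK293 cells · Incubation – cells plated overnight, dye loaded 0.5 h 37 °C, 0.5 h room temperature · Technique – kinetic Fluo-4 NW fluorescence of intracellular calcium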
MrgX1 antagonist: human MrgX1 receptor antagonism, primary screen; Q96LB2; MRGX1-HEK293 calcium flux, Fluo-4, BAM8-22 antagonism; hits give low values; B-score at 10 µM; 1.3% of 310,000 active; AID 588676;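 active = calcium-response B-score plate-corrected more than 3 library SD below zero, starting fluorescence within 5 deviations, no agonist response on first addition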;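 note: peak minus trough fluorescence over baseline after final BAM8-22 challenge near maximal dose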
MrgX1 ant reconf: reconfirmed antagonist of human MrgX1 receptor signaling; remaining BAM8-22 calcium response % of control (hits give low values), % at 10 µM; MrgX1-HEK293, BAM8-22 calcium flux, Fluo-4; hits give low values; AID 602420; 19% of 2,300 active; shares compounds with MrgX1 antagonist;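 active = remaining agonist calcium response no higher than 100% minus 3 SD of agonist-only control wells, with starting fluorescence near control levels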;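 note: agonist BAM8-22 given at a near maximal EC90 to ECmax level; peak minus minimum fluorescence divided by baseline after agonist addition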
HEK293 Ca flux: activity in parental HEK293 cells lacking MrgX1; shares compounds with MrgX1 antagonist; Fluo-4 calcium fluorescence, FDSS; fluorescence ratio F(max-min)/F0 at 10 µM; 2% of 4,000 active; AID 624111;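 active = duplicate-averaged calcium fluorescence ratio at least three times the standard deviation of buffer wells, a nonspecific response in parental cells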
HEK293 Ca counter: MrgX1 allosteric activator counter-screen hit in parental HEK293 cells. 0.4% of 4,000 active. fluorescence ratio F(max-min)/F0 at 10 µM. shares compounds with MrgX1 antagonist. parental HEK293 calcium flux, Fluo-4 fluorescence ratio; hits give high values;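 active = calcium fluorescence ratio, averaged over duplicates, at least 3 SD of the buffer-well ratio, meaning a nonspecific response in receptor-free cells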;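 note: untransfected parental HEK293 lacking MrgX1 used as counterscreen for MrgX1 allosteric activators; fluorescence change taken during the second addition on a kinetic imager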
HEK293 Ca cntr2: counter-screen for MrgX1 activators: effect in parental HEK293 cells | Fluo-4 calcium fluorescence (FDSS); hits give high values | fluorescence ratio F(max-min)/F0 at 10 µM | shares compounds with MrgX1 antagonist | 8.7% of 4,000 active;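 active = calcium fluorescence ratio at least three times the spread of buffer wells, meaning a non-specific response in parental cells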
An asterisk follows results filed as active; i = inactive; · = no result given.

SMILES	RGS4 pot	RGS4 block	MrgX1 allo act	MrgX1 ag	MrgX1 antagonist	MrgX1 ant reconf	HEK293 Ca flux	HEK293 Ca counter	HEK293 Ca cntr2
O=C(CC(=O)Nc1nc(C23CC4CC(CC(C4)C2)C3)cs1)NCCO	i	i	i	i	-5.69*	65.3%*	i	i	i
OCC[C@H]1C[C@@H](O)[C@H](O)[C@]2(Cc3ccccc3CO2)O1	·	·	i	i	i	·	·	·	·
COc1ccccc1NC(=O)c1sc2nc(N3CCOCC3)c3c(c2c1N)CCCC3	i	i	i	i	i	·	·	·	·
COc1ccc(S(=O)(=O)N2CCC3(CC2)OCCN3S(=O)(=O)c2ccc(C)cc2)cc1OC	i	i	i	i	-6.63*	i	i	i	i
COc1cc2c(cc1OC)C(c1ccccc1O)N(C1CC(=O)N(c3ccccc3)C1=O)CC2 (configuration not stated)	·	·	i	i	i	·	·	·	·
CC(=O)c1ccc(-c2ccc(C(=O)NCC3CCCO3)o2)cc1 (configuration not stated)	i	i	i	i	i	·	·	·	·
COc1ccc(CCN=C(N)NS(=O)(=O)c2ccc(C)c(C)c2)cc1OC	i	i	i	i	i	·	·	·	·
CCOC(=O)c1c(CN2CCN(C)CC2)n(C)c2cc(Br)c(OC)cc12	i	i	i	i	i	·	·	·	·
CC1(C)Cc2cccc(OCC(=O)OCC(=O)NCc3ccccc3)c2O1	i	i	i	i	i	·	·	·	·
CC1=Nc2ccc3ccccc3c2C1(C)C	i	i	i	i	-5.77*	i	i	i	i
CCc1c(C)sc(NC(=O)c2ccoc2C)c1C(N)=O	i	i	i	i	-5.95*	i	i	i	i
CCOC(=O)CC1C(=O)NCCN1S(=O)(=O)c1ccc(Cl)cc1Cl (configuration not stated)	i	i	i	i	-6.93*	i	i	i	i
O=C(C1CCC(CNc2c(N3CCCCC3)c(=O)c2=O)CC1)N1CCN(c2ccccn2)CC1 (configuration not stated)	i	i	i	i	i	·	·	·	·
Cc1nc(=O)c(-c2ccccc2)c(C)n1-c1ccc(C(=O)O)cc1	i	i	i	i	-4.92*	i	i	i	i
CCOC(=O)C1(Cc2ccccc2)CCN(Cc2cnn(-c3ccccc3)c2)CC1	i	i	i	i	-6.02*	73.0%*	i	i	i
CN(CC(=O)Nc1ccc(S(=O)(=O)N2CCCC2)cc1)Cc1c(F)cccc1Cl	i	i	i	i	i	·	·	·	·
Cc1ccc(OCC(=O)N/N=C2/SCC(=O)N2Cc2ccccc2)cc1	i	i	i	i	-21.3*	i	i	i	i
COc1ccc(SCCc2nnc(-c3ccccc3)o2)cc1	i	i	i	i	-7.8*	i	i	i	i
O=C(O)c1c[nH]c2c(C(F)(F)F)cccc2c1=O	i	i	i	i	-7.39*	i	i	i	i
